ChEMBL document CHEMBL1799919, “Design, synthesis, biological evaluation, and structure-activity relationships of substituted phenyl 4-(2-oxoimidazolidin-1-yl)benzenesulfonates as new tubulin inhibitors mimicking combretastatin A-4” (J Med Chem, 2011)
The source made the active and inactive calls. The calls are words filed in the database; no cut-off is given here.

Assays:
HT-29 = assay: Antiproliferative activity against human HT-29 cells after 48 hrs by sulforhodamine B assay; format: functional, cell-based; conditions: HT-29, 48 h
M21 [1] = assay: Antiproliferative activity against human M21 cells after 48 hrs by sulforhodamine B assay; format: functional, cell-based; conditions: M21, 48 h
MCF7 = assay: Antiproliferative activity against human MCF7 cells after 48 hrs by sulforhodamine B assay; format: functional, cell-based; conditions: MCF7, 48 h
M21 [2] = assay: Cell cycle arrest in human M21 cells assessed as accumulation at G0/G1 phase at 5 times IC50 after 24 hrs using propidium iodide staining by flow cytometric analysis (reference value: 61%); format: functional
M21 [3] = assay: Cell cycle arrest in human M21 cells assessed as accumulation at S phase at 5 times IC50 after 24 hrs using propidium iodide staining by flow cytometric analysis (reference value: 30%); format: functional
M21 [4] = assay: Cell cycle arrest in human M21 cells assessed as accumulation at G2/M phase at 5 times IC50 after 24 hrs using propidium iodide staining by flow cytometric analysis (reference value: 9%); format: functional
MDA-MB-231 [5] = assay: Displacement of N,N'-ethylenebis(iodoacetamide) from colchicine-binding site of beta-tubulin in human MDA-MB-231 cells at 1000 times IC50 preincubated for after 2 hrs before N,N'-ethylenebis(iodoacetamide) addition measured after 1.5 hrs by chemiluminescence assay; format: cell-based
Procedure, shortened: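 EBI (100 μM final) added for 1.5 h at 37 °C; controls received 0.5% DMSO. Lysates (20 μg protein) run on 10% SDS-PAGE and blotted with anti-β-tubulin (TUB 2.1). β-tubulin–EBI adduct band detected by ECL.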

CHO = assay: Antiproliferative activity against CHO cells after 48 hrs by sulforhodamine B assay; format: functional, cell-based; conditions: Cricetulus griseus
K562 = assay: Antiproliferative activity against human K562 cells after 48 hrs by sulforhodamine B assay; format: functional, cell-based; conditions: K562, 48 h
L1210 = assay: Antiproliferative activity against mouse L1210 cells after 48 hrs by sulforhodamine B assay; format: functional, cell-based; conditions: L1210, 48 h
[6] = Antiproliferative activity against mouse P388D1 cells after 48 hrs by sulforhodamine B assay; format: functional, cell-based; conditions: P388D1, 48 h
[7] = Antiproliferative activity against mouse B16F0 cells after 48 hrs by sulforhodamine B assay; format: functional, cell-based; conditions: B16F0, 48 h
DU-145 = assay: Antiproliferative activity against human DU145 cells after 48 hrs by sulforhodamine B assay; format: functional, cell-based; conditions: DU-145, 48 h
HT-1080 [8] = assay: Antiproliferative activity against human HT1080 cells after 48 hrs by sulforhodamine B assay; format: functional, cell-based; conditions: HT-1080, 48 h
MDA-MB-231 [9] = assay: Antiproliferative activity against human MDA-MB-231 cells after 48 hrs by sulforhodamine B assay; format: functional, cell-based; conditions: MDA-MB-231, 48 h
SK-OV-3 = assay: Antiproliferative activity against human SKOV3 cells after 48 hrs by sulforhodamine B assay; format: functional, cell-based; conditions: SK-OV-3, 48 h
CCRF-CEM = assay: Antiproliferative activity against human CEM cells after 48 hrs by sulforhodamine B assay; format: functional, cell-based
CHO-TAX 5-6 [10] = assay: Antiproliferative activity against paclitaxel-resistant CHO-TAX 5-6 cells after 48 hrs by sulforhodamine B assay; format: functional, cell-based; conditions: Cricetulus griseus, CHO-TAX 5-6, 48 h
CHO-TAX 5-6 [11] = assay: Resistant ratio of IC50 for paclitaxel-resistant CHO-TAX 5-6 cells to IC50 for CHO cells; format: functional, Cricetulus griseus
Procedure, shortened: (§1)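 Ratio of the IC50 in the resistant line (CEM-VLB, CHO-TAX 5-6 or CHO-VV 3-2) to the IC50 in its parental line (CEM or CHO).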

[12] = Antiproliferative activity against multidrug-resistant human CEM/VLB cells after 48 hrs by sulforhodamine B assay; format: functional
CEM-VLB = assay: Resistant ratio of IC50 for multidrug-resistant human CEM-VLB cells to IC50 for human CEM cells; format: functional; procedure, shortened: as §1
M21 [13] = assay: Disruption of cytoskeleton microtubule structure of human M21 cells at 5 times IC50 after 16 hrs by indirect immunofluorescence assay; format: functional, cell-based
Procedure, shortened: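 Fixed in 3.7% formaldehyde, permeabilized with saponin, and stained with anti-β-tubulin (TUB 2.1), Alexa-488 secondary and DAPI. Microtubule structure scored by fluorescence microscopy.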

[14] = Toxicity against fertilized chicken embryo assessed as mortality at 10 ug per egg, iv by CAM assay; format: organism-based, Gallus gallus; conditions: in vivo
Procedure, shortened: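 Fertilized chicken eggs incubated 10 days with automatic turning, then static. HT-1080 cells (3.5 × 10^5 cells/egg) grafted onto exposed CAM. On day 11, drug in DMSO diluted into cremophor/ethanol/PBS (6.25/6.25/87.5 v/v) excipient, DMSO below 0.5%, 100 μL injected iv into 10-12 eggs. Eggs incubated to day 17, dead embryos counted. Untreated eggs used for normalization. Two independent experiments, at least 10 eggs each.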

HT-1080 [15] = assay: Antivasculogenic activity against human HT1080 cells xenografted in chicken chorioallantoic membrane assessed as inhibition of tumor growth at 10 ug per egg, iv measured on day 14 by CAM assay; format: functional; set-up: scale not given: the % may be the effect or the level left
CHO-VV 3-2 = assay: Antiproliferative activity against colchicine- and vinblastine-resistant CHO-VV 3-2 cells after 48 hrs by sulforhodamine B assay; conditions: Cricetulus griseus, CHO-VV 3-2, 48 h

## COc1ccc(OS(=O)(=O)c2ccc(N3CCNC3=O)cc2)cc1
HT-29
  IC50: 130 nM
M21 [1]
  IC50: 98 nM
MCF7
  IC50: 160 nM
M21 [2]
  Activity: 0%
M21 [3]
  Activity: 5%
M21 [4]
  Activity: 95%
MDA-MB-231 [5]
  inhibition: Active
CHO
  IC50: 240 nM
K562
  IC50: 240 nM
L1210
  IC50: 250 nM
[6]
  IC50: 260 nM
[7]
  IC50: 510 nM
DU-145
  IC50: 650 nM
HT-1080 [8]
  IC50: 240 nM
MDA-MB-231 [9]
  IC50: 760 nM
SK-OV-3
  IC50: 320 nM
CCRF-CEM
  IC50: 250 nM
CHO-TAX 5-6 [10]
  IC50: 200 nM
CHO-TAX 5-6 [11]
  Ratio IC50: 0.83
[12]
  IC50: 320 nM
CEM-VLB
  Ratio IC50: 1.3
M21 [13]
  Activity: Active
[14]
  Activity: Active
HT-1080 [15]
  Activity: 13%
CHO-VV 3-2
  IC50: 250 nM
